The compounds below were run against 4-hydroxyphenylpyruvate dioxygenase (Sus scrofa, UniProt Q02110) (assay: Inhibition of pig liver 4-Hydroxyphenylpyruvate dioxygenase (4-HPPD) enzyme).
Summary of the method: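 Spectrophotometric enol borate assay. Mixture: potassium phosphate/borate buffer (0.42 M H₃BO₃ brought to pH 6.2 with 0.17 M Na₃PO₄), 4-hydroxyphenylpyruvic acid (1.8 mM stock), reduced dichlorophenolindophenol with glutathione, and phenylpyruvate tautomerase. Equilibrated about 15 min at 308 nm, then enzyme added with varying inhibitor concentrations. Absorbance decrease at 308 nm followed for 15 min. IC50 from fit to v_i = v₀/(1+[I]/IC50).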

Chain of 4-hydroxyphenylpyruvate dioxygenase (Q02110 whole entry): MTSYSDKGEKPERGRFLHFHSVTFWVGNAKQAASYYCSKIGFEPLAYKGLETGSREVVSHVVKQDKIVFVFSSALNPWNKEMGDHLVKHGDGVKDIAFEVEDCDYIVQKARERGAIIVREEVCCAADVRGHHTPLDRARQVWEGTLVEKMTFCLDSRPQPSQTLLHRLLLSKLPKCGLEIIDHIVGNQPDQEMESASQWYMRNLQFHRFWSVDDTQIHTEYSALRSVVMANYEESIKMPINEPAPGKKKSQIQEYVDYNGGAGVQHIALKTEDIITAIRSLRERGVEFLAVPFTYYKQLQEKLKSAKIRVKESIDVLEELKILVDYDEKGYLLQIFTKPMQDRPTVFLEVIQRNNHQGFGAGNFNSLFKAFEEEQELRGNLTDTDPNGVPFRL

| SMILES | IC50 [µM] |
| --- | --- |
| O=C1CCCC(O)=C1Cc1ccccc1[N+](=O)[O-] | 126 |
| O=C1CCCC(=O)N1Cc1ccccc1[N+](=O)[O-] | 250 |
| O=C1CCCC(=O)C1=C(NO)c1ccccc1[N+](=O)[O-] | 50 |
| O=C1CCCC(=O)N1C(=O)c1ccccc1[N+](=O)[O-] | 60 |
| COC1=C(C(=O)c2ccccc2[N+](=O)[O-])C(=O)CCC1 | 52 |
| O=C1CCCC(Cl)=C1C(=O)c1ccccc1[N+](=O)[O-] | 64 |

Stronger by IC50, values ahead:

| IC50 [µM] | SMILES |
| --- | --- |
| 0.16 | O=C1CCCC(=O)C1=C(O)c1ccccc1[N+](=O)[O-] |
| 0.53 | O=C1CCC=C(Cl)/C1=C(/O)c1ccccc1[N+](=O)[O-] |
| 0.7 | O=C1CCCC/C1=C(/O)c1ccccc1[N+](=O)[O-] |

Source: ChEMBL document CHEMBL1135420, “Mode of action of 4-hydroxyphenylpyruvate dioxygenase inhibition by triketone-type inhibitors” (J Med Chem, 2002)
